Rows were chosen to be rich in hits. Some 2.7% of all compounds tested hit in one or more screens of this group.
CaV13 FRET inh: Disruptors of the CACNA1D IQ motif to Ca2+-dependent inactivation inhibitor domain association, primary screening, Förster resonance energy transfer in intact living … | HEK cells, CFP/YFP FRET ICDI-IQ, plate reader, 10 min; percent FRET-ratio fall versus neutral wells | inhibition, % at 12.3 µM | hit rate 0.098% among 340,000 | AID 743397;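 active means mean replicate inhibition of at least 30% and at least 1% of replicates passing that level; inconclusive means only one of the two criteria is met; inactive means neither criterion is met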
DENV2 CPE: DENV2-induced cell death inhibition. DENV2-infected cells, cytopathic effect rescue, plate reader. CPE inhibition, % at 9.99 µM. hit rate 1.7% among 350,000. AID 651640; in the data active means CPE inhibition above about 20%, passing the limit was not always enough; inconclusive means no clear call, values can overlap the other calls; tested in BHK-21 cells
S100A4 inh HTS: blocks human S100A4 binding to myosin IIA peptide; P26447; S100A4/TAMRA-MyoIIA peptide fluorescence polarization; inhibition, % at 10.7 µM; hit rate 0.14% among 360,000;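 active means mean inhibition of at least 70% across replicates, with every replicate also reaching that level; inconclusive means mean inhibition reaches 70% but some replicates fall short; inactive means mean inhibition below 70%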
Target sequence (P26447 whole entry, looked up): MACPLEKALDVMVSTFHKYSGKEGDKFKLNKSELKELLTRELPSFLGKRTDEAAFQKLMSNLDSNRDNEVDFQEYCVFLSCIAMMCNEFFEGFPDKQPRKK
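Material: S100A4 monomer protein / Buffer or medium: 50 mM HEPES pH 7.2, 10 mM CaCl2, 100 mM KCl / Times: 5 min incubation before reading / Benchmarks: neutral control DMSO, positive control TFP / Reagent: labelled myosin peptide probe, 5 nM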
SIRT5 block: sirtuin-5 (human) deacylase inhibition; Purified SirT5, succinyl-peptide AMC, trypsin-coupled fluorescence; inhibition, % at 15 µM; Q9NXA8; hit rate 1.1% among 330,000; in the data active means inhibition above about 15%; inconclusive means no clear call, values can overlap the other calls
Target sequence (Q9NXA8 whole entry, looked up): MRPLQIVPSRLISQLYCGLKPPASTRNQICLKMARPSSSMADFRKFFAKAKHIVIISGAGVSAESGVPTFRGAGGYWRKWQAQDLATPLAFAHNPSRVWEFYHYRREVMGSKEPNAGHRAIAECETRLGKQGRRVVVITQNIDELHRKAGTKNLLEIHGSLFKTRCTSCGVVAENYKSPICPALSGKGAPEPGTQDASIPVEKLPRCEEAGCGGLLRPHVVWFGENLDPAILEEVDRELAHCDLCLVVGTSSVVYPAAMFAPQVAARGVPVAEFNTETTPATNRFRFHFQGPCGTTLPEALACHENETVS
AF4-AF9 inh: blocks AF4 peptide binding to human AF9; P42568; AlphaScreen, biotin-AF4 peptide binding to FLAG-AF9; inhibition, % at 10 µM; hit rate 0.47% among 350,000; AID 651704;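 active means every replicate reaching a set inhibition limit, whatever the replicate mean, cut at about 25% in these data; inconclusive means mean inhibition reaches that limit but some replicates miss it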
Hits are given with their value; – = inactive; ? = inconclusive; · = no result shown; + = active, no number.

SMILES | CaV13 FRET inh | DENV2 CPE | S100A4 inh HTS | SIRT5 block | AF4-AF9 inh
CCCN1C(=O)c2n[nH]c(C)c2C1c1ccc(Br)cc1 (configuration not stated) | – | – | – | – | ·
COc1ccc(NC(=O)N(C)C[C@@H]2Oc3cc(C#CCC(C)C)ccc3S(=O)(=O)N([C@@H](C)CO)C[C@@H]2C)cc1 | · | – | – | 29.2 | –
C[C@H](NC(=O)C[C@@H]1CC[C@@H]2[C@H](COC[C@@H](O)CN2C(=O)Nc2cccc(F)c2)O1)c1ccccc1 | · | – | – | – | –
O=C(Nc1ccc(F)c(Cl)c1)Nn1cnnc1 | – | 76 | – | – | –
NC(=O)c1ncn([C@@H]2O[C@H](C(=O)N[C@H](Cc3c[nH]c4ccccc34)C(=O)N3CCN(CC(=O)N4CCCC4)CC3)[C@@H](O)[C@H]2O)n1 | – | 21 | – | – | ·
COc1ccc(-c2ccc([C@H]3[C@H](CO)N4CCCCN(C(=O)c5ccc(F)cc5)C[C@@H]34)cc2)cc1 | · | · | – | – | –
COc1ccc(NC(=O)N(C)C[C@H]2Oc3ncc(C#CC(C)C)cc3C(=O)N([C@H](C)CO)C[C@H]2C)cc1 | · | – | – | – | –
Cc1cc(CNC(=O)Cc2c(F)cccc2Cl)nn1C | – | – | – | 23 | –
CO[C@H]1CN(C)C(=O)c2cc(NC(=O)c3ccccc3F)ccc2OC[C@@H](C)N(C(C)=O)C[C@@H]1C | · | 69.8 | – | – | –
C[C@H]1CN([C@@H](C)CO)C(=O)Cc2cc(NC(=O)Nc3ccc(F)cc3)ccc2O[C@@H]1CN(C)S(=O)(=O)c1cccs1 | · | – | – | – | –
C[C@@H]1CCCCO[C@@H](CN(C)CC2CCCCC2)[C@@H](C)CN([C@@H](C)CO)C(=O)c2cc(N(C)C)ccc2O1 | · | – | – | – | –
Cn1cnc(S(=O)(=O)Nc2ccc(OC(F)(F)F)cc2)c1 | + | – | – | – | –
CNCc1cc(Br)c(OCC(=O)Nc2ccccc2OC)c(OC)c1 | – | – | – | 24 | –
CCCNC(=O)N1[C@H](CO)[C@H](c2ccccc2)[C@@H]1CNC(=O)C1CCCC1 | · | 22 | – | – | –
S=C(N/N=C/c1ccc(Cl)c(Cl)c1)Nc1ccccc1Cl | – | – | – | – | –
C[C@@H]1CN([C@H](C)CO)C(=O)Cc2cc(NC(=O)Cc3cn(C)c4ccccc34)ccc2O[C@@H]1CN(C)C(=O)Nc1cccc2ccccc12 | · | 45.0 | – | – | –
CCN1C(=O)N[C@H]2C[C@@H](c3ccccc3)[C@@H](C)[C@@H](C(=O)N3CCCC3)C[C@H]21 | – | – | – | · | –
O=C1Nc2cc(C(=O)NCCCN3CCCC3)ccc2S/C1=C/c1ccccc1F | – | – | – | – | –
CC(C)NC(=O)N1C[C@H]2[C@@H](c3ccccc31)[C@H](CO)N2C(=O)Nc1ccc(F)cc1 | · | – | – | – | –
O=C(Nc1ccc2c(c1)[C@H]1C[C@H](CC(=O)N3CCCCC3)O[C@H](CO)[C@H]1O2)NC1CCCC1 | · | ? | – | – | –
CO[C@H]1CC[C@H]2CCN(C)C(=O)C[C@@H](c3ccccc3)CN(C)C(=O)c3cc(C#N)ccc3OC[C@H]1O2 | · | – | – | – | –
CO[C@H]1CN(C)C(=O)c2ccc(NC(=O)Nc3ccccc3F)cc2OC[C@H](C)N(C)C[C@H]1C | · | 33.2 | – | – | –
Cc1ccc(/C=C2/C(=O)ON=C2c2ccccc2)o1 | – | 42 | – | · | –
C[C@H](CO)N1C[C@H](C)[C@@H](CN(C)Cc2ccncc2)OCCCC[C@H](C)Oc2ccc(N(C)C)cc2C1=O | · | 31 | – | – | –
O=C(C1=C[C@@H](c2ccc3c(c2)OCO3)C[C@@H](OCCCCO)O1)N1CCN(Cc2ccc3c(c2)OCO3)CC1 | – | – | – | – | –
O=C(C[C@@H]1CC[C@H]2[C@@H](COC[C@@H](O)CN2S(=O)(=O)c2ccc(F)cc2)O1)NCC1CCCCC1 | · | – | – | – | 31
COc1cccc(S(=O)(=O)Nc2ccc3c(c2)[C@H]2C[C@@H](CC(=O)O)O[C@H](CO)[C@H]2O3)c1 | · | – | – | – | –

Screens as filed in PubChem BioAssay.
